The subject of test [1] is Mus musculus. Description: In vivo inhibition of mRNA splicing of human SMN2 exon 7 in FVB.Cg-Tg(SMN2 delta 7 exon)4299Ahmb Tg(SMN2)89Ahmb Smn1tm1Msd/J mouse assessed as median survival time at 6 mg/kg/day, po bid administered on postnatal day 24 (reference value: 14 days). In kind it is functional.
For test [2], the system named is Mus musculus. Description: In vivo inhibition of mRNA splicing of human SMN2 exon 7 in FVB.Cg-Tg(SMN2 delta 7 exon)4299Ahmb Tg(SMN2)89Ahmb Smn1tm1Msd/J mouse assessed as median survival time at 2 mg/kg/day, po bid administered on postnatal day 24 (reference value: 14 days). In kind it is functional.
In test [3] the test system is Mus musculus. Description: In vivo inhibition of mRNA splicing of human SMN2 exon 7 in FVB.Cg-Tg(SMN2 delta 7 exon)4299Ahmb Tg(SMN2)89Ahmb Smn1tm1Msd/J mouse assessed as median survival time at 0.6 mg/kg/day, po bid administered on postnatal day 24 (reference value: 14 days). In kind it is functional.
The species entered for test [4] is Homo sapiens. Description: Inhibition of mRNA splicing of SMN2 exon 7 in GM03813 fibroblasts derived from SMA patient assessed as compound concentration required to increase SMN protein level by 1.5 times after 24 hrs by HTRF assay.
Test [5] relates to Mus musculus. Description: In vivo inhibition of mRNA splicing of human SMN2 exon 7 in FVB.Cg-Tg(SMN2 delta 7 exon)4299Ahmb Tg(SMN2)89Ahmb Smn1tm1Msd/J mouse assessed as increase in SMN protein level in spinal cord at 0.03 mg/kg, ip qd administered on postnatal day 3 to day 9 by HTRF assay relative to control. The class given is functional. Details: scale not given: the % may be the effect or the level left. Summed up: (§1)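 Homozygous Δ7 SMA mice were dosed IP once daily from PND3 to PND9 with compound or vehicle (100% DMSO solution, 2.5 mL/kg). Brain, spinal cord and quadriceps were homogenized in RIPA buffer with protease inhibitors. SMN was read by HTRF (anti-SMN d2 and Kryptate antibodies, overnight rt, 665/620 nm) and normalized to BCA total protein. Values are % change versus vehicle ±SD; 5-11 mice per group.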

Test [6] deals with Mus musculus. Description: In vivo inhibition of mRNA splicing of human SMN2 exon 7 in FVB.Cg-Tg(SMN2 delta 7 exon)4299Ahmb Tg(SMN2)89Ahmb Smn1tm1Msd/J mouse assessed as increase in SMN protein level in quadriceps at 0.03 mg/kg, ip qd administered on postnatal day 3 to day 9 by HTRF assay relative to control. In kind it is functional. Details: scale not given: the % may be the effect or the level left. Summed up:
as §1
(TR-FRET usually uses a lanthanide donor and a delayed reading to cut background.)

Test [7] deals with Mus musculus. Description: In vivo inhibition of mRNA splicing of human SMN2 exon 7 in FVB.Cg-Tg(SMN2 delta 7 exon)4299Ahmb Tg(SMN2)89Ahmb Smn1tm1Msd/J mouse assessed as median survival time at 1 mg/kg/day, ip administered on postnatal day 3 to day 23 (reference value: 14 days). In kind it is functional.
The test system of test [8] is Mus musculus. Description: In vivo inhibition of mRNA splicing of human SMN2 exon 7 in FVB.Cg-Tg(SMN2 delta 7 exon)4299Ahmb Tg(SMN2)89Ahmb Smn1tm1Msd/J mouse assessed as median survival time at 0.1 mg/kg/day, ip administered on postnatal day 3 to day 23 (reference value: 14 days). The class given is functional.
Test [9] relates to Mus musculus. Description: In vivo inhibition of mRNA splicing of human SMN2 exon 7 in FVB.Cg-Tg(SMN2 delta 7 exon)4299Ahmb Tg(SMN2)89Ahmb Smn1tm1Msd/J mouse assessed as increase in SMN protein level in brain at 0.03 mg/kg, ip qd administered on postnatal day 3 to day 9 by HTRF assay relative to control. Also on record: scale not given: the % may be the effect or the level left. In kind it is functional. Summed up: as §1

The test system of test [10] is Mus musculus. Description: In vivo inhibition of mRNA splicing of human SMN2 exon 7 in FVB.Cg-Tg(SMN2 delta 7 exon)4299Ahmb Tg(SMN2)89Ahmb Smn1tm1Msd/J mouse assessed as median survival time at 0.3 mg/kg/day, ip administered on postnatal day 3 to day 23 (reference value: 14 days). In kind it is functional.
Test [11] concerns Mus musculus. Description: In vivo inhibition of mRNA splicing of human SMN2 exon 7 in FVB.Cg-Tg(SMN2 delta 7 exon)4299Ahmb Tg(SMN2)89Ahmb Smn1tm1Msd/J mouse assessed as increase in SMN protein level in quadriceps at 3 mg/kg, ip qd administered on postnatal day 3 to day 9 by HTRF assay relative to control. The class given is functional. Details: scale not given: the % may be the effect or the level left. In outline: as §1

Test [12] relates to Mus musculus. Description: In vivo inhibition of mRNA splicing of human SMN2 exon 7 in FVB.Cg-Tg(SMN2 delta 7 exon)4299Ahmb Tg(SMN2)89Ahmb Smn1tm1Msd/J mouse assessed as increase in SMN protein level in spinal cord at 1 mg/kg, ip qd administered on postnatal day 3 to day 9 by HTRF assay relative to control. Details: scale not given: the % may be the effect or the level left. The class given is functional. Summed up: as §1

The test system of test [13] is Mus musculus. Description: In vivo inhibition of mRNA splicing of human SMN2 exon 7 in FVB.Cg-Tg(SMN2 delta 7 exon)4299Ahmb Tg(SMN2)89Ahmb Smn1tm1Msd/J mouse assessed as increase in SMN protein level in brain at 3 mg/kg, ip qd administered on postnatal day 3 to day 9 by HTRF assay relative to control. The class given is functional. Details: scale not given: the % may be the effect or the level left. In outline: as §1

Test [14] concerns Mus musculus. Description: In vivo inhibition of mRNA splicing of human SMN2 exon 7 in FVB.Cg-Tg(SMN2 delta 7 exon)4299Ahmb Tg(SMN2)89Ahmb Smn1tm1Msd/J mouse assessed as increase in SMN protein level in quadriceps at 1 mg/kg, ip qd administered on postnatal day 3 to day 9 by HTRF assay relative to control. The class given is functional. Also on record: scale not given: the % may be the effect or the level left. In outline: as §1

The test system of test [15] is Mus musculus. Description: In vivo inhibition of mRNA splicing of human SMN2 exon 7 in FVB.Cg-Tg(SMN2 delta 7 exon)4299Ahmb Tg(SMN2)89Ahmb Smn1tm1Msd/J mouse assessed as median survival time at 20 mg/kg/day, po bid administered on postnatal day 24 (reference value: 14 days). In kind it is functional.
Test [16] is filed under the species Homo sapiens. Description: Inhibition of mRNA splicing of human SMN2 exon 7 transfected in HEK293H cells assessed as compound concentration required to increase full-length SMN2 mRNA level by 1.5 times after 24 hrs by RT-qPCR analysis relative to GAPDH. The class given is cell-based. Summed up:
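HEK293H cells stably carrying the SMN2 minigene (exon 6 to 5' exon 8 fused to firefly luciferase) were plated and held for 6 h, then treated 24 h in duplicate at varying concentrations (0.5% DMSO). Full-length minigene mRNA and GAPDH were quantified by TaqMan RT-qPCR using actual PCR efficiencies. Results were normalized to GAPDH and DMSO and expressed as fold change versus DMSO.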

Test [17] deals with Mus musculus. Description: In vivo inhibition of mRNA splicing of human SMN2 exon 7 in FVB.Cg-Tg(SMN2 delta 7 exon)4299Ahmb Tg(SMN2)89Ahmb Smn1tm1Msd/J mouse assessed as median survival time at 3 mg/kg/day, ip administered on postnatal day 3 to day 23 (reference value: 14 days). The class given is functional.

In ChEMBL document CHEMBL4477216, “Discovery and Optimization of Small Molecule Splicing Modifiers of Survival Motor Neuron 2 as a Treatment for Spinal Muscular Atrophy” (J Med Chem, 2016) one finds MST, EC1.5 and Activity data, which are given here for 3 compounds.

The structures appear in SMILES notation.

With `CCN1CCN(c2ccc3cc(-c4cn5cc(C)nc(C)c5n4)c(=O)oc3c2)C[C@@H]1C`, the MST is more than 150 days with Mus musculus [1]; more than 55 days in the test with Mus musculus [2]; 34 days with Mus musculus [3]; more than 150 days in the test with Mus musculus [7]; 34 days with Mus musculus [8]; more than 55 days in the test on Mus musculus [10]. The EC1.5 in the test listed under Homo sapiens [4] turned out to be 44 nM. Besides, the Activity is reported as 7% with Mus musculus [5], -3% in the test on Mus musculus [6] and -10% in the test with Mus musculus [9].

As to `Cc1cn2cc(-c3cc4ccc(N5CCN(C)CC5)cc4c(=O)o3)nc2c(C)n1`, the MST with Mus musculus [2], in the test with Mus musculus [3], in the test with Mus musculus [8] and with Mus musculus [10] was more than 100 days in each case. Besides, the Activity in the test on Mus musculus [11] is on record as 517%; with Mus musculus [12] it was 203%; in the test on Mus musculus [13] it was 395%; in the test with Mus musculus [14], 343%.

Take `Cc1cn2nc(-c3cc(=O)n4cc(N5CCN(C)CC5)ccc4n3)cc2c(C)n1`: the MST with Mus musculus [1] was 45 days; in the test on Mus musculus [15] it was more than 190 days; in the test on Mus musculus [17], more than 190 days; with Mus musculus [7] it was 45 days. For the same compound, the figures for the EC1.5 in the test filed under Homo sapiens [16] and in the test listed under Homo sapiens [4] were 35 nM and 160 nM, respectively. The Activity in the test on Mus musculus [11] came to 218%; in the test with Mus musculus [12], 123%; in the test with Mus musculus [13], 230%; in the test with Mus musculus [14] it was 129%.
